Experimental data taken from ChEMBL document CHEMBL1130393, “Antitumor agents. 178. Synthesis and biological evaluation of substituted 2-aryl-1,8-naphthyridin-4(1H)-ones as antitumor agents that inhibit tubulin polymerization” (J Med Chem, 1997).

How the values were obtained:
HL-60 = experiment: In vitro antitumor activity against HL-60(TB) tumor cell lines; format: functional; conditions: Homo sapiens
Tumor Cell line [1] = experiment: In vitro antitumor activity against NCI 's human tumor cell lines; format: functional; conditions: read-out: Average log GI50 (converted)
Method in brief: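 NCI in vitro screen of 60 human tumor cell lines. […] The value is calculated from all cell lines tested.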

MDA-N = experiment: In vitro antitumor activity against MDA-N tumor cell lines; format: functional; conditions: Homo sapiens
NCI-H460 = experiment: In vitro antitumor activity against NCI-H460 tumor cell lines; format: functional; conditions: Homo sapiens
OVCAR-3 = experiment: In vitro antitumor activity against OVCAR-3 tumor cell lines; format: functional; conditions: Homo sapiens
PC-3 = experiment: In vitro antitumor activity against PC-3 tumor cell lines; format: functional; conditions: Homo sapiens
SF-295 = experiment: In vitro antitumor activity against SF-295 tumor cell lines; format: functional; conditions: Homo sapiens
SK-MEL-5 = experiment: In vitro antitumor activity against SK-MEL-5 tumor cell lines; format: functional; conditions: Homo sapiens
U-251 = experiment: In vitro antitumor activity against U-251 tumor cell lines; format: functional; conditions: Homo sapiens
Tubulin = Tubulin (Bos taurus, UniProt Q6B856+Q862L2+Q862F3); experiment: Inhibition of tubulin polymerization; format: functional
Tubulin (Bos taurus) = Tubulin (Bos taurus) (UniProt Q6B856+Q862L2+Q862F3); experiment: Inhibition of radiolabeled colchicine binding to tubulin; format: protein assay; set-up: concentration or dose not given beside the values; conditions: concentration not given here
Method in brief: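 Measured by DEAE-cellulose filter binding. The 0.1 mL mixture held bovine brain tubulin 1.0 µM, 1.0 M monosodium glutamate (pH 6.6), 1 mM MgCl2, 0.1 mM GTP, 5.0 µM [3H]colchicine, 5% DMSO and inhibitor at 5.0 µM. It was incubated 20 min at 37 °C, filtered through two DEAE-cellulose papers, washed with water and counted by liquid scintillation.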

HCT-116 = experiment: In vitro antitumor activity against HCT116 tumor cell lines; format: functional; conditions: Homo sapiens
MDA-MB-435 = experiment: In vitro antitumor activity against MDA-MB-435 NCI 's human tumor cell lines; format: functional
CAKI-1 = experiment: In vitro antitumor activity against CAKI-1 tumor cell lines; format: functional; conditions: Homo sapiens
[2] = test system: Panel breast (Carcinoma cell lines); experiment: log molar concentration required to cause total growth inhibition of breast tumor cell lines; format: functional; conditions: Homo sapiens, read-out: Log TGI (converted)
Method in brief: (§1)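 TGI from the NCI 60 human tumor cell line in vitro screen: log of the molar drug concentration causing total growth inhibition, reported for the named cell panel.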

[3] = test system: Panel CNS (Carcinoma cell lines); experiment: log molar concentration required to cause total growth inhibition of CNS cancer cell lines; format: functional; conditions: Homo sapiens, read-out: Log TGI (converted); method in brief: as §1
[4] = test system: Panel colon (Carcinoma cell lines); experiment: log molar concentration required to cause total growth inhibition of colon tumor cell lines; format: functional; conditions: Homo sapiens, read-out: Log TGI (converted); method in brief: as §1
Leukemic tumor cell line = experiment: log molar concentration required to cause total growth inhibition of leukemic tumor cell lines; format: functional; conditions: Homo sapiens, read-out: Log TGI (converted); method in brief: as §1
Melanoma tumor cell line = experiment: log molar concentration required to cause total growth inhibition of melanomic tumor cell lines; format: functional; conditions: Homo sapiens, read-out: Log TGI (converted); method in brief: as §1
NSCLC = experiment: log molar concentration required to cause total growth inhibition of non-small cell lung tumor cell lines; format: functional; conditions: Homo sapiens, read-out: Log TGI (converted); method in brief: as §1
[5] = test system: Panel prostate (Carcinoma cell lines); experiment: log molar concentration required to cause total growth inhibition of prostate tumor cell lines; format: functional; conditions: Homo sapiens, read-out: Log TGI (converted); method in brief: as §1
[6] = test system: Panel renal (Carcinoma cell lines); experiment: log molar concentration required to cause total growth inhibition of renal tumor cell lines; format: functional; conditions: Homo sapiens, read-out: Log TGI (converted); method in brief: as §1
Tumor Cell line [7] = experiment: log molar concentration required to cause total growth inhibition of NCI 's human tumor cell lines; format: functional; conditions: read-out: Log TGI (converted)
Method in brief: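 NCI 60 human tumor cell line in vitro screen. TGI is the log molar concentration giving total growth inhibition, calculated from all cell lines tested.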

[8] = test system: Panel ovarian (Carcinoma cell lines); experiment: log molar concentration required to cause total growth inhibition of ovarian tumor cell lines; format: functional; conditions: Homo sapiens, read-out: Log TGI (converted); method in brief: as §1

Row | Compound | GI50 (HL-60) | GI50 (Tumor Cell line [1]) | GI50 (MDA-N) | GI50 (NCI-H460) | GI50 (OVCAR-3) | GI50 (PC-3) | GI50 (SF-295) | GI50 (SK-MEL-5) | GI50 (U-251) | IC50 (Tubulin) | inhibition (Tubulin (Bos taurus)) | GI50 (HCT-116) | GI50 (MDA-MB-435) | GI50 (CAKI-1) | TGI [2] | TGI [3] | TGI [4] | TGI (Leukemic tumor cell line) | TGI (Melanoma tumor cell line) | TGI (NSCLC) | also measured
1 | Cc1cnc2nc(-c3cccc4ccccc34)cc(O)c2c1 | < 0.01 µM | 0.0191 µM | < 0.01 µM | < 0.01 µM | < 0.01 µM | < 0.01 µM | < 0.01 µM | < 0.01 µM | < 0.01 µM | 0.55 µM | 46% | < 0.01 µM | < 0.01 µM | < 0.01 µM |  |  |  |  |  |  | 
2 | Cc1ccc2c(O)cc(-c3cccc(Cl)c3)nc2n1 | 0.0288 µM | 0.17 µM | > 100 µM | 0.0417 µM | < 0.01 µM | > 100 µM | 0.0229 µM | 0.0316 µM | 0.0646 µM | 0.89 µM | 38% | 0.0257 µM | < 0.01 µM | 0.0417 µM | 3.8 µM | 1.95 µM | 3.09 µM | > 100 µM | 69.2 µM | 24.5 µM | TGI [5]: > 100 µM; TGI [6]: > 100 µM; TGI (Tumor Cell line [7]): 21.4 µM; TGI [8]: 10.5 µM
3 | Cc1cc(C)c2c(O)cc(-c3cccc(F)c3)nc2n1 | 0.0372 µM | 0.0851 µM | 0.0129 µM | 0.0537 µM | 0.0182 µM | 0.0617 µM | 0.0331 µM | 0.0372 µM | 0.0646 µM | 0.74 µM | 29% | < 0.01 µM | < 0.01 µM | 0.0355 µM | 1 µM | 9.77 µM | 1.17 µM | 2.45 µM | 13.8 µM | 2.51 µM | TGI [5]: 49 µM; TGI [6]: 49 µM; TGI (Tumor Cell line [7]): 5.62 µM; TGI [8]: 5.5 µM
4 | Cc1ccc2c(=O)cc(-c3cccc(F)c3)[nH]c2n1 | 0.0224 µM | 0.0427 µM | 0.0144 µM | 0.0331 µM | 0.0195 µM | 0.0347 µM | 0.0288 µM | 0.0224 µM | 0.038 µM | 0.53 µM | 41% | 0.0282 µM | 0.0123 µM | 0.0457 µM | 0.575 µM | 2.24 µM | 0.55 µM | 2.75 µM | 24 µM | 5.75 µM | TGI [5]: 1.58 µM; TGI [6]: 64.6 µM; TGI (Tumor Cell line [7]): 4.68 µM; TGI [8]: 10.2 µM
